Assay results as given in ChEMBL document CHEMBL1138253, “Cytotoxic and apoptotic activities of novel amino analogues of boswellic acids” (2007).
Activity calls are given as the source filed them. The rule behind the calls is not given here.

System: MCF7
Assay: Cytotoxicity against human MCF7 cells at 10 uM after 48 hrs
Format: functional
Settings: MCF7, 48 h
Procedure, shortened: (§1)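 SRB growth assay. DMSO stock (1 × 10^-2 M) diluted in RPMI-1640 (2 mM glutamine, pH 7.4, 10% FCS, antibiotics). Trypsinized subconfluent cells with >97% viability (trypan blue) seeded at 10^5 cells/ml and grown 24 h, then exposed to compound 48 h at 37 °C, 5% CO2. Fixed with TCA at 4 °C for 1 h, stained with 0.4% SRB, solubilized in 0.01 M Tris pH 10.4, OD read at 540 nm. Run in triplicate; mean of three experiments.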

SMILES | inhibition at 10 µM [%]
COC(=O)[C@]1(C)[C@@H]2CC[C@]3(C)[C@H](C(=O)C=C4[C@@H]5[C@@H](C)[C@H](C)CC[C@]5(C)CC[C@]43C)[C@@]2(C)CC[C@@H]1O | 0
CC(=O)O[C@@H]1CC[C@@]2(C)[C@@H](CC[C@]3(C)[C@@H]2CC=C2[C@@H]4[C@@H](C)[C@H](C)CC[C@]4(C)CC[C@]23C)[C@@]1(C)C(=O)O | 0

System: DU-145
Assay: Cytotoxicity against human DU145 cells at 10 uM after 48 hrs
Format: functional
Settings: DU-145, 48 h
Procedure, shortened: as §1

SMILES | inhibition at 10 µM [%]
COC(=O)[C@]1(C)[C@@H]2CC[C@]3(C)[C@H](C(=O)C=C4[C@@H]5[C@@H](C)[C@H](C)CC[C@]5(C)CC[C@]43C)[C@@]2(C)CC[C@@H]1O | 0
CC(=O)O[C@@H]1CC[C@@]2(C)[C@@H](CC[C@]3(C)[C@@H]2CC=C2[C@@H]4[C@@H](C)[C@H](C)CC[C@]4(C)CC[C@]23C)[C@@]1(C)C(=O)O | 0

System: SW-620
Assay: Cytotoxicity against human SW620 cells at 10 uM after 48 hrs
Format: functional
Settings: SW-620, 48 h
Procedure, shortened: as §1

SMILES | inhibition at 10 µM [%]
COC(=O)[C@]1(C)[C@@H]2CC[C@]3(C)[C@H](C(=O)C=C4[C@@H]5[C@@H](C)[C@H](C)CC[C@]5(C)CC[C@]43C)[C@@]2(C)CC[C@@H]1O | 11
CC(=O)O[C@@H]1CC[C@@]2(C)[C@@H](CC[C@]3(C)[C@@H]2CC=C2[C@@H]4[C@@H](C)[C@H](C)CC[C@]4(C)CC[C@]23C)[C@@]1(C)C(=O)O | 5

System: not listed separately
Assay: Cytotoxicity against human 502713 cells at 10 uM after 48 hrs
Format: functional
Settings: Homo sapiens, 502713, 48 h
Procedure, shortened: as §1

SMILES | inhibition at 10 µM [%]
COC(=O)[C@]1(C)[C@@H]2CC[C@]3(C)[C@H](C(=O)C=C4[C@@H]5[C@@H](C)[C@H](C)CC[C@]5(C)CC[C@]43C)[C@@]2(C)CC[C@@H]1O | 10
CC(=O)O[C@@H]1CC[C@@]2(C)[C@@H](CC[C@]3(C)[C@@H]2CC=C2[C@@H]4[C@@H](C)[C@H](C)CC[C@]4(C)CC[C@]23C)[C@@]1(C)C(=O)O | 20

System: HT-29
Assay: Cytotoxicity against human HT29 cells at 10 uM after 48 hrs
Format: functional
Settings: HT-29, 48 h
Procedure, shortened: as §1

SMILES | inhibition at 10 µM [%]
COC(=O)[C@]1(C)[C@@H]2CC[C@]3(C)[C@H](C(=O)C=C4[C@@H]5[C@@H](C)[C@H](C)CC[C@]5(C)CC[C@]43C)[C@@]2(C)CC[C@@H]1O | 3
CC(=O)O[C@@H]1CC[C@@]2(C)[C@@H](CC[C@]3(C)[C@@H]2CC=C2[C@@H]4[C@@H](C)[C@H](C)CC[C@]4(C)CC[C@]23C)[C@@]1(C)C(=O)O | 36

System: MCF7
Assay: Cytotoxicity against human MCF7 cells at 1 uM after 48 hrs
Format: functional
Settings: MCF7, 48 h
Procedure, shortened: as §1

SMILES | inhibition at 1 µM [%]
COc1cccc2c1C(=O)c1c(O)c3c(c(O)c1C2=O)C[C@@](O)(C(=O)CO)C[C@@H]3O[C@H]1C[C@H](N)[C@H](O)[C@H](C)O1 [DOXORUBICIN] | 74

System: DU-145
Assay: Cytotoxicity against human DU145 cells at 1 uM after 48 hrs
Format: functional
Settings: DU-145, 48 h
Procedure, shortened: as §1

SMILES | inhibition at 1 µM [%]
COc1cccc2c1C(=O)c1c(O)c3c(c(O)c1C2=O)C[C@@](O)(C(=O)CO)C[C@@H]3O[C@H]1C[C@H](N)[C@H](O)[C@H](C)O1 [DOXORUBICIN] | 56

System: SW-620
Assay: Cytotoxicity against human SW620 cells at 1 uM after 48 hrs
Format: functional
Settings: SW-620, 48 h
Procedure, shortened: as §1

SMILES | inhibition at 1 µM [%]
COc1cccc2c1C(=O)c1c(O)c3c(c(O)c1C2=O)C[C@@](O)(C(=O)CO)C[C@@H]3O[C@H]1C[C@H](N)[C@H](O)[C@H](C)O1 [DOXORUBICIN] | 36

System: not listed separately
Assay: Cytotoxicity against human 502713 cells at 1 uM after 48 hrs
Format: functional
Settings: Homo sapiens, 502713, 48 h
Procedure, shortened: as §1

SMILES | inhibition at 1 µM [%]
COc1cccc2c1C(=O)c1c(O)c3c(c(O)c1C2=O)C[C@@](O)(C(=O)CO)C[C@@H]3O[C@H]1C[C@H](N)[C@H](O)[C@H](C)O1 [DOXORUBICIN] | 5

System: COLO 205
Assay: Cytotoxicity against human Colo205 cells at 1 uM after 48 hrs
Format: functional
Settings: COLO 205, 48 h
Procedure, shortened: as §1

SMILES | inhibition at 1 µM [%]
COc1cccc2c1C(=O)c1c(O)c3c(c(O)c1C2=O)C[C@@](O)(C(=O)CO)C[C@@H]3O[C@H]1C[C@H](N)[C@H](O)[C@H](C)O1 [DOXORUBICIN] | 62

System: HL-60
Assay: Induction of apoptosis in human HL60 cells assessed as nucleosomal DNA fragmentation at 1 uM after 6 hrs
Format: functional, cell-based
Settings: not given
Procedure, shortened: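 HL-60 cells (2 × 10^6/3 ml) exposed to 1 µM compound for 6 h, with camptothecin as positive control and DMSO vehicle in untreated controls. DNA was extracted and run on 1.8% agarose gel to look for laddering.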

SMILES | Activity
CC[C@@]1(O)C(=O)OCc2c1cc1n(c2=O)Cc2cc3ccccc3nc2-1 | Active

System: MCF7
Assay: Cytotoxicity against human MCF7 cells at 50 uM after 48 hrs
Format: functional
Settings: MCF7, 48 h
Procedure, shortened: (§2)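 Stock 1 × 10^-2 M in DMSO, diluted in RPMI-1640 (2 mM glutamine, pH 7.4, 10% FCS, penicillin/streptomycin). Cells grown at 37 C, 5% CO2; subconfluent cells trypsinised, >97% viable by trypan blue. Seeded at 10^5 cells/ml, grown 24 h, then exposed 48 h. TCA fixation at 4 C for 1 h, sulforhodamine B staining, Tris pH 10.4 solubilisation, OD 540 nm. Triplicate; mean of three experiments.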

SMILES | inhibition at 50 µM [%]
O=c1[nH]cc(F)c(=O)[nH]1 [FLUOROURACIL] | 20

System: DU-145
Assay: Cytotoxicity against human DU145 cells at 50 uM after 48 hrs
Format: functional
Settings: DU-145, 48 h
Procedure, shortened: as §2

SMILES | inhibition at 50 µM [%]
O=c1[nH]cc(F)c(=O)[nH]1 [FLUOROURACIL] | 31

System: SW-620
Assay: Cytotoxicity against human SW620 cells at 50 uM after 48 hrs
Format: functional
Settings: SW-620, 48 h
Procedure, shortened: as §2

SMILES | inhibition at 50 µM [%]
O=c1[nH]cc(F)c(=O)[nH]1 [FLUOROURACIL] | 41

System: not listed separately
Assay: Cytotoxicity against human 502713 cells at 50 uM after 48 hrs
Format: functional
Settings: Homo sapiens, 502713, 48 h
Procedure, shortened: as §2

SMILES | inhibition at 50 µM [%]
O=c1[nH]cc(F)c(=O)[nH]1 [FLUOROURACIL] | 25

System: HT-29
Assay: Cytotoxicity against human HT29 cells at 50 uM after 48 hrs
Format: functional
Settings: HT-29, 48 h
Procedure, shortened: as §2

SMILES | inhibition at 50 µM [%]
O=c1[nH]cc(F)c(=O)[nH]1 [FLUOROURACIL] | 36
